Laboratory results as given in ChEMBL document CHEMBL1155447 (J Med Chem, 2010).

Key:
Aromatase [1] = target: T1, Aromatase (Homo sapiens, UniProt P11511)
T1 sequence (P11511 whole entry): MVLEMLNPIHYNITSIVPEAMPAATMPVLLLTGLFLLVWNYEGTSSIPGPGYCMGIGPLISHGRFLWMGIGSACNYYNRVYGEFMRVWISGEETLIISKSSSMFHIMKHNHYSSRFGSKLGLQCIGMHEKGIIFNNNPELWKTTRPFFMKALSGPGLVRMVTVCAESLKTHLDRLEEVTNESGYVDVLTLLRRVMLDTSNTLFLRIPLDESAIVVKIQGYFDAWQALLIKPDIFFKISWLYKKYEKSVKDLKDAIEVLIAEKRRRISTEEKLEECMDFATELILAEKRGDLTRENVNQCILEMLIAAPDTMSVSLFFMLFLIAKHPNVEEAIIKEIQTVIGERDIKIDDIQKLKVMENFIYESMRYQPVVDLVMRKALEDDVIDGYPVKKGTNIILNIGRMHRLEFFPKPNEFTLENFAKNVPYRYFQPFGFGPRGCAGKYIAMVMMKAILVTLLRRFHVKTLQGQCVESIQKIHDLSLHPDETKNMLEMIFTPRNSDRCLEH

[2] = target: T2, Steroid 17-alpha-hydroxylase/17,20 lyase (Homo sapiens, UniProt P05093); test: Inhibition of human CYP17 expressed in Escherichia coli at 2.5 uM
T2 sequence (P05093 whole entry): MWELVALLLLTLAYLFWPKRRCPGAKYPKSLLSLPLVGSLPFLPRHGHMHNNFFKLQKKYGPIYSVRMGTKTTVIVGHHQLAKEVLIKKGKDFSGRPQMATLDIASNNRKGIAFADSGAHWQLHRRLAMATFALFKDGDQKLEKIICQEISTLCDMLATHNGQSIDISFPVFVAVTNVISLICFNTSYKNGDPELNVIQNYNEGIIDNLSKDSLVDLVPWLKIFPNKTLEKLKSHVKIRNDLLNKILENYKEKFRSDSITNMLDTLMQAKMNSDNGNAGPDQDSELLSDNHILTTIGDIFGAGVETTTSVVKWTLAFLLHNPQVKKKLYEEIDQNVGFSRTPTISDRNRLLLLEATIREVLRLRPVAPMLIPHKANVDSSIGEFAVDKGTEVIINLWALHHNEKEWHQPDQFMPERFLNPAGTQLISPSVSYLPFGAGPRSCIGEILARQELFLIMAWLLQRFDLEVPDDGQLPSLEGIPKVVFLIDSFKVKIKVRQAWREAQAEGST

[3] = target: T2, Steroid 17-alpha-hydroxylase/17,20 lyase; test: Inhibition of human CYP17 expressed in Escherichia coli
Aromatase [4] = target: T1, Aromatase; test: Inhibition of aromatase from human placental microsomes at 10 uM
Summary of the method: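 Human placental microsomes were incubated with 1β[3H]androstenedione (500 nM) as substrate. Aromatization was quantified by measuring the tritiated water formed, and results are reported as % inhibition at 10 μM test concentration. Fadrozole served as the positive control.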

Compound	IC50 (Aromatase [1]) [nM]	inhibition at 2.5 µM [2] [%]	IC50 [3] [nM]	inhibition at 10 µM (Aromatase [4]) [%]
O=c1c2ccccc2sc2c(Cn3ccnc3)ccc([N+](=O)[O-])c12	16.5	5		
O=c1c2ccccc2oc2c(Cn3ccnc3)cccc12	17	17		
O=c1c2ccccc2oc2c(Cn3ccnc3)c([N+](=O)[O-])ccc12	1900	9		
O=c1c2cccnc2oc2c(Cn3ccnc3)ccc([N+](=O)[O-])c12	101			
O=c1c2ccccc2oc2c(Cn3ccnc3)cc([N+](=O)[O-])cc12	53			
O=c1c2ccccc2oc2ccc(Cn3ccnc3)cc12	7900	11		
O=c1c2ccccc2oc2cccc(Cn3ccnc3)c12	150		880	
O=[N+]([O-])c1ccc(Cn2ccnc2)c(Oc2ccccc2)c1	11.4			
CC(=O)N1CCN(c2ccc(OCC3COC(Cn4ccnc4)(c4ccc(Cl)cc4Cl)O3)cc2)CC1 (stereo not given) [KETOCONAZOLE]				17.7
O=[N+]([O-])c1ccc(Cn2ccnc2)c(Sc2ccccc2)c1	5.59	17		
O=c1c2ccccc2sc2c(Cn3ccnc3)cccc12	3.98	28		
c1ccc(Oc2ccccc2Cn2ccnc2)cc1	389	8		
